Data published in ChEMBL document CHEMBL1126916, “Cyclic GMP phosphodiesterase inhibitors. 1. The discovery of a novel potent inhibitor, 4-((3,4-(methylenedioxy)benzyl)amino)-6,7,8-trimethoxyquinazoline” (J Med Chem, 1993).

Experiments:
Phosphodiesterase 3A = molecular target: T1, Phosphodiesterase 3A (Sus scrofa, UniProt Q9XSW7); assay: Inhibition of cGMP-inhibited phosphodiesterase from porcine coronary arteries
T1 sequence (Q9XSW7 whole entry): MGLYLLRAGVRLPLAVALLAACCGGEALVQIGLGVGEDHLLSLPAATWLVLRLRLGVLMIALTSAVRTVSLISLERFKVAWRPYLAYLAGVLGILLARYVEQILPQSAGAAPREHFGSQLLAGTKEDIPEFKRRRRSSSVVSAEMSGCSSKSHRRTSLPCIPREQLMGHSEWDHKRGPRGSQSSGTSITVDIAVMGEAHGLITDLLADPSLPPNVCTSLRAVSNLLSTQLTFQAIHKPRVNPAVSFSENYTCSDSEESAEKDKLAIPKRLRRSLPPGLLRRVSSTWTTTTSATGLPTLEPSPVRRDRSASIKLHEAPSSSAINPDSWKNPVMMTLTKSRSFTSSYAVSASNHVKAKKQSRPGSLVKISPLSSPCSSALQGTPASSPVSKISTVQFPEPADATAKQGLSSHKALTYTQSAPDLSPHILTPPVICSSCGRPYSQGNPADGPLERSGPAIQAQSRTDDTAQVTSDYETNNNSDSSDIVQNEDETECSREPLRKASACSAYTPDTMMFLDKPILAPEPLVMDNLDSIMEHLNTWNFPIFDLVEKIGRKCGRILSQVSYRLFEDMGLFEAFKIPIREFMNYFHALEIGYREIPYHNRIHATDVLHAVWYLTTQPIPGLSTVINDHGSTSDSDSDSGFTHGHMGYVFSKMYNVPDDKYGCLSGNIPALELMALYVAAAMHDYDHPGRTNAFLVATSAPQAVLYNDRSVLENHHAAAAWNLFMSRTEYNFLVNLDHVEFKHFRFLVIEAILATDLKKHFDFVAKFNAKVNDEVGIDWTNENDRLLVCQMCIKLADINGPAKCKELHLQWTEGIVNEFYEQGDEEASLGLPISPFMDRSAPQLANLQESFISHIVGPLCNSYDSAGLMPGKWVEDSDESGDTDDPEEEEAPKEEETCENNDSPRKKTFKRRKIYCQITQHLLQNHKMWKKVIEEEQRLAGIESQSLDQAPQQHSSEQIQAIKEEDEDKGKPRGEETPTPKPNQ
Outline: (§1)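 Isozymes were separated from porcine aorta: type II (cGMP-stimulated), type III, and type IV (cAMP-specific). Each used [3H]cAMP at 1 μM as substrate. Compounds were tested in DMSO diluted in assay buffer over 10^-8 to 10^-4 M, with final DMSO below 0.4% (v/v). IC50 came from log concentration–inhibition curves (at least three points), as means ± SEM from at least three experiments.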

Phosphodiesterase 4A [1] = molecular target: T2, Phosphodiesterase 4A (Sus scrofa, UniProt O77823); assay: Inhibition of cAMP specific phosphodiesterase from porcine aorta
T2 sequence (O77823 whole entry): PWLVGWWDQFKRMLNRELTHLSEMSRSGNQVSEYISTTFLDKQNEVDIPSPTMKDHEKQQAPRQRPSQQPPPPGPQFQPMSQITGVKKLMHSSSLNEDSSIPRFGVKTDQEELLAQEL

Phosphodiesterase 4A [2] = molecular target: T2, Phosphodiesterase 4A; assay: Inhibition of cAMP specific phosphodiesterase from porcine coronary arteries; details: in the assay text read “porcine aorta” for “porcine coronary arteries”; outline: as §1
Sus scrofa = organism: Sus scrofa; assay: Relaxant effect on PGF2-alpha precontracted pig coronary arteries; assay type: functional
Outline: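 Porcine coronary arterial strips were equilibrated at 1 g resting tension. Intact endothelium was confirmed by 7 × 10^-9 M bradykinin relaxing strips precontracted with 50 mM KCl (final concentrations). Strips were then contracted with PGF2α, final 10^-6 M, and cumulative concentration–relaxation curves were built after a plateau. Relaxation was expressed as % of the PGF2α contraction. EC50 came from the log curve, mean ± SEM, n experiments.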

Phosphodiesterase 4A [3] = molecular target: T2, Phosphodiesterase 4A; assay: Inhibition of cAMP specific phosphodiesterase from porcine aorta
Outline: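 PDE isozymes (types I–V) separated from porcine aorta. Substrate was [3H]cGMP for types I and V and [3H]cAMP for types II, III and IV, each at 1 μM. Test agents were dissolved in DMSO and diluted in assay buffer over 10^-8 to 10^-4 M, with final DMSO below 0.4% (v/v). IC50 was taken from the log concentration–inhibition curve (at least three points), mean ± SEM of at least three experiments.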

[4] = in the assay text read “porcine aorta” for “porcine coronary arteries”

SMILES	IC50 (Phosphodiesterase 4A [1]) [µM]	IC50 (Phosphodiesterase 4A [2]) [µM]	IC50 (Phosphodiesterase 3A; [4]) [µM]	EC50 (Sus scrofa) [µM]	also measured
COc1ccc(Cc2nccc3cc(OC)c(OC)cc23)cc1OC [PAPAVERINE]	1.7	–	–	–	IC50 (Phosphodiesterase 3A): 0.62 µM
OCCN(CCO)c1nc(N2CCCCC2)c2nc(N(CCO)CCO)nc(N3CCCCC3)c2n1 [DIPYRIDAMOLE]	–	6.4	> 100	–	–
CCCOc1ccccc1-c1nc2nn[nH]c2c(=O)[nH]1 [ZAPRINAST]	–	–	> 100	4.75	IC50 (Phosphodiesterase 4A [3]): 79.6 µM
Clc1cccc(Nc2nnc(-c3ccccc3)c3ccccc23)c1	37.2	–	–	–	–
COc1cc2c(NCc3ccc4c(c3)OCO4)ncnc2c(OC)c1OC	–	> 100	–	1.96	–
